# Assay results as given in the RNAGym collection of RNA variant scans (doi:10.1038/s41586-018-0170-7).
# B1: tRNA (parent)
# chain: GUUCCGUUGGCGUAAUGGUAACGCGUCUCCCUCCUAAGGAGAAGACUGCGGGUUCGAGUCCCGUACGGAACG
# Variants of: B1
# Test: yeast fitness, log relative to wild type (ln ratio); higher = fitter; tRNA-Arg(CCU), competitive growth, 37 C, 1 M NaCl
# Procedure, shortened: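 In BY4742 missing the chromosomal gene, a combinatorial tRNA-Arg(CCU) variant library was maintained on a HIS3 centromeric plasmid. Selection ran ~6.5 generations (~26.5 h) in SC-HIS 1M NaCl at 37 °C, following 4 generations in SC-HIS at 30 °C, with three outputs per input and variant counts by 125 bp paired-end Illumina sequencing. Fitness is the natural log of a genotype's generations relative to the wild type's, with generations taken as inverse-variance-weighted, OD-scaled log2 output/input frequency.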
row,Variant,yeast fitness (ln)
1,G1A U2C G6U C46U C66U C71U,-0.0885
2,G6A A43C C66U A70G C71U,-0.26
3,C66A C71U,-0.0269
4,G1A U2G G6A A43C C66U A70U,-0.434
5,U2C G6U C27U A43C C46U,-0.0629
6,U2G G6A C46U C66A,-0.093
7,U2C G6A A43C C46U A70U C71U,-0.09
8,U2C G6U C27U A69G A70G C71U,-0.157
9,G6U C66U A69G C71U,-0.374
10,G1A C27U C66A A69G A70U C71U,-0.303
11,G1A C27U C46U C66A A70G C71U,-0.187
12,G6U A69G A70U,-0.145
13,G1A U2C C27U A43C C46U C66U A70U C71U,-0.297
14,G1A U2G G6U C27U C46U C66A C71U,-0.175
15,G1A U2G G6U A43C C46U C66U A70G,-0.344
16,G1A G6A C27U A43C C46U C66U A69G A70G,-0.309
17,G1A G6U C46U C66A A69G A70G,-0.158
18,G1A U2G A43C C46U C66U A69G A70G,-0.254
19,G1A U2C G6A C27U A43C C66U A70G,-0.3
20,G1A A43C C46U A70G,-0.166
21,G1A U2G C27U A43C C66U,-0.123

row,Variant,yeast fitness (ln)
1,U2C A43C C46U A70U,-0.0182
2,C66A A69G C71U,-0.108
3,G1A U2G G6U A43C C66U A69G A70G,-0.371
4,U2G G6U C27U C46U A69G A70U,-0.153
5,G1A U2C G6U C27U C46U C66U A69G A70U,-0.222
6,U2G G6A C27U C46U C66A A69G A70G,-0.134
7,A43C C46U,0.00767
8,U2C G6U C46U C66A A69G A70U,-0.143
9,G1A U2C C27U A43C C46U C66A A70U C71U,-0.27
10,U2G G6A C27U A43C A69G A70G,-0.168
11,G1A C27U C71U,-0.0389
12,G1A A43C C66U A70G,-0.236
13,U2G A43C C46U C66A A69G A70G C71U,-0.21
14,G6U C66U A69G A70U,-0.261
15,G1A G6A C66U A69G,-0.346
16,G1A G6U C27U A43C C71U,-0.352
17,G1A G6U C66U A69G C71U,-0.312
18,G1A U2C G6U C27U A43C A70U,-0.14
19,G1A U2G C27U A43C C66U A70G C71U,-0.383
20,G6A C27U C66U A69G,-0.0541
21,G6U C27U C46U C66A C71U,-0.0489

row,Variant,yeast fitness (ln)
1,G1A U2C G6U C46U C66A C71U,-0.0738
2,G1A G6U C27U C66U A69G A70G,-0.47
3,G1A G6A C27U C66A A70G C71U,-0.473
4,U2C C27U C46U A69G A70G C71U,-0.0348
5,G1A U2G G6A C27U A43C C46U A70U,-0.215
6,U2G C27U C66A A69G A70G C71U,-0.247
7,G1A U2C G6U C27U C46U C66U C71U,-0.196
8,G6U A43C C46U C66A A69G A70G C71U,-0.167
9,U2G C27U C46U C66U A69G A70U,-0.392
10,G1A G6A A43C C66U C71U,-0.144
11,G6U C27U A43C C66U A69G A70U C71U,-0.341
12,G1A G6U C27U A43C C46U C66U A70G,-0.387
13,G1A U2G A70G,-0.0928
14,G1A U2G G6A C27U C46U C66U A70U C71U,-0.0596
15,U2C C66U A69G A70U,-0.0622
16,G1A U2G A70G C71U,-0.212
17,G1A C27U A43C C46U C66U A69G A70G,-0.188
18,G6U C27U C46U C66U C71U,-0.359
19,A43C C46U C66A A69G A70G,-0.0183
20,G1A U2G G6U C27U C66A C71U,-0.273
21,U2G G6A C46U A69G C71U,-0.124

row,Variant,yeast fitness (ln)
1,U2C G6U C46U A69G A70U,-0.086
2,G1A C66A A70G C71U,-0.0638
3,G1A G6U C27U A43C C46U C66A A70G C71U,-0.377
4,C27U A43C C66U A69G C71U,-0.344
5,U2C G6A A69G C71U,-0.176
6,U2G C27U C66A C71U,-0.148
7,G1A G6U C66A A70G,-0.196
8,G6U C27U C46U C66U A69G A70G,-0.318
9,G6U C27U C46U C66U A69G A70U,-0.308
10,U2G C46U C66A A70G C71U,-0.116
11,U2G G6U A43C C46U C71U,-0.198
12,C27U A43C A70G C71U,-0.112
13,G1A G6A A43C C46U C66U A69G A70U C71U,-0.4
14,G1A C66U A70G,-0.107
15,G1A U2G G6U A43C A70U,-0.257
16,G6A C46U A70U,-0.237
17,U2G C46U C66A A69G A70G C71U,-0.139
18,G6U A43C C46U C66U A69G C71U,-0.321
19,G1A U2G C46U C66A A70G C71U,-0.198
20,G1A G6U C27U C46U A69G A70U C71U,-0.431
